Screening data deposited in PubChem BioAssay by The Scripps Research Institute Molecular Screening Center.
An excerpt weighted towards active compounds, which were near 1.5% of everything screened.
HTRA1 inh = HTRA1 serine protease inhibitors, primary screen, biochemical, fluorescence polarization, HTS; Q92743; recombinant HTRA1, FP-rhodamine activity-based probe; inhibition, % at 5.96 µM; actives 0.5% (n = 340,000); AID 504803, 2011; in the data active means inhibition above about 36%
ABHD4 inh = ABHD4 inhibitors, primary screen, biochemical, fluorescence polarization, mouse | actives 0.54% (n = 370,000) | inhibition, % at 8.92 µM | purified mABHD4, FP-Rh probe fluorescence polarization | (Lyso)-N-acylphosphatidylethanolamine lipase (Mus musculus), Q8VD66;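 active means inhibition exceeding the mean over every tested compound plus 3 SD, cut at about 30% in these data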
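System: mouse ABHD4 enzyme, wild type / Medium: HEPES pH 7.0, NaCl, Pluronic buffer / Reagent: FP-Rh activity-based fluorescent probe / Control set: S159A mutant high control, sample median low control / Detection: fluorescence polarization with parallel and perpendicular emission, 525/598 nm / Schedule: 45 min + 60 min at 25 °C / Compound dosing: 8.92 µM, single dose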
SIAE inh = human SIAE inhibitors, primary screen, biochemical, fluorescence polarization, FP-Rh probe, 1536-well HTS. Sialate O-acetylesterase (Homo sapiens), Q9HAT2. SIAE FP-Rh probe binding. inhibition, % at 9.66 µM. actives 0.69% (n = 370,000). AID 1053197, 2014;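 active means inhibition above a cutoff: mean of compounds within the control limits plus 3 SD of those, cut at about 17% in these data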
DAGLB inhibitor = DAGLB lipase inhibitors, primary screen, biochemical, fluorescence, HTS. HEK293T DAGLB membrane lysate, EnzChek fluorogenic substrate. inhibition, % at 5.17 µM. Diacylglycerol lipase-beta (Homo sapiens), Q8NCG7. actives 0.059% (n = 340,000); in the data active means inhibition above about 34%
Target sequence (Q8NCG7 whole entry, looked up): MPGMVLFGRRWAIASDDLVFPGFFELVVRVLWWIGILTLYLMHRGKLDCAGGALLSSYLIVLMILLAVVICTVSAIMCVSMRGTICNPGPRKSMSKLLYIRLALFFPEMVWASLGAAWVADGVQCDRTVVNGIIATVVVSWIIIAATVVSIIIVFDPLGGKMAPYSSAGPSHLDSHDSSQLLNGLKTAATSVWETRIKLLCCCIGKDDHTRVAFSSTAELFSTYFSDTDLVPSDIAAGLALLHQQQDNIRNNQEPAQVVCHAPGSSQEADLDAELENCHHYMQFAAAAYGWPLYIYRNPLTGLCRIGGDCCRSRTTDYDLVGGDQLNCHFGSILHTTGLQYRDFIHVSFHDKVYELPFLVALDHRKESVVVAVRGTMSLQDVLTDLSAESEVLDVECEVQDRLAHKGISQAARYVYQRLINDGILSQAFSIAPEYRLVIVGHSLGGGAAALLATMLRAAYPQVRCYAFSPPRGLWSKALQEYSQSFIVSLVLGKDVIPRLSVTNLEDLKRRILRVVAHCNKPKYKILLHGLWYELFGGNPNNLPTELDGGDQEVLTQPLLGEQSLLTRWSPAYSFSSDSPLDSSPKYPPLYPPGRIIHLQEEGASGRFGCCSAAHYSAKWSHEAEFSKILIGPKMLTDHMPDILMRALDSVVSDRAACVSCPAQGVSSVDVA
TCR-CD3 inh = inhibitors of human TCR-CD3 interaction, primary screen, biochemical, fluorescence, TAMRA-labeled TCR probe; inhibition, % at 9.4 µM; AID 651800, 2012; actives 0.37% (n = 360,000);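 further: recombinant mutant TCR 2C K166C tagged with TAMRA read by polarization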
BSA probe FL = compounds interfering with TAMRA-BSA probe, counter-screen for TCR-CD3 interaction inhibitor project, biochemical, fluorescence, TAMRA-labeled BSA | shares compounds with TCR-CD3 inh | TAMRA-labeled BSA probe fluorescence counterscreen | inhibition, % at 9.4 µM | actives 10% (n = 1,200) | AID 652035, 2013; in the data active means inhibition above about 23%
TCR-CD3 inh conf = TCR-CD3 interaction inhibitors, retest, confirmation, biochemical, fluorescence, TAMRA-labeled TCR probe. actives 48% (n = 1,200). inhibition, % at 9.4 µM. TAMRA-labeled TCR probe fluorescence binding assay. shares compounds with TCR-CD3 inh
mABHD4 conf = ABHD4 inhibitors, retest, confirmation, biochemical, fluorescence polarization, mouse | shares compounds with ABHD4 inh | purified mABHD4, FP-Rh probe fluorescence polarization | inhibition, % at 8.92 µM | actives 55% (n = 1,800) | AID 720658, 2013;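 active means mean inhibition across replicates above the hit cutoff set in the primary screen, cut at about 30% in these data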
SIAE inh conf = human SIAE inhibitors, retest, confirmation, biochemical, fluorescence polarization, FP-Rh probe, triplicate | shares compounds with SIAE inh | SIAE FP-Rh activity-based probe | inhibition, % at 9.66 µM | actives 13% (n = 2,300) | AID 1117263, 2014;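 active means mean inhibition of the replicates above the hit cutoff set in the primary screen, cut at about 17% in these data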;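 further: inhibitors lower polarization as more probe stays unbound to SIAE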
Numbers stand for hits. Unless noted, no stated cut-off is given here; in the data, active means inhibition above about 19%; inactive means the rest.

Screening O=c1[nH]c(=O)n(CCC2=CCCCC2)c(O)c1/C=N/Nc1cccc2ccccc12 returned HTRA1 inh inactive, ABHD4 inh 33, SIAE inh inactive, DAGLB inhibitor inactive, TCR-CD3 inh inactive and mABHD4 conf inactive.
COc1ccc(-n2c(=S)[nH]c3ccc(C)cc3c2=O)cc1 was read as HTRA1 inh inactive, ABHD4 inh 32, SIAE inh inactive, DAGLB inhibitor inactive, TCR-CD3 inh inactive and mABHD4 conf inactive.
`O=c1[nH]c(=O)n(CCC2=CCCCC2)c(O)c1/C=N/Nc1ccccc1` gave HTRA1 inh inactive, ABHD4 inh inactive, SIAE inh inactive, DAGLB inhibitor inactive and TCR-CD3 inh inactive.
C=CCn1c(O)c(C(CC)=Nc2ccc(N(C)C)cc2)c(=O)[nH]c1=O was read as ABHD4 inh 43, SIAE inh inactive, TCR-CD3 inh inactive and mABHD4 conf inactive.
For CCC1(CCC(C)C)C(=O)NC(=O)N(c2ccccc2)C1=O (stereo not drawn) the results were ABHD4 inh inactive, SIAE inh inactive and TCR-CD3 inh inactive.
`COc1ccc(-c2ccc(OC)c(OC)c2OC)cc1` gave HTRA1 inh inactive, ABHD4 inh inactive, SIAE inh inactive, DAGLB inhibitor inactive and TCR-CD3 inh inactive.
Screening CCCCn1nnnc1C(CCc1ccccc1)N1CCC2(CC1)C(=O)NCN2c1ccccc1 (stereo not drawn) returned ABHD4 inh inactive, SIAE inh inactive and TCR-CD3 inh inactive.
`Cn1cccc1/C=C1/C(=O)NC(=O)N(Cc2ccc(F)cc2)C1=O` gave HTRA1 inh inactive, ABHD4 inh inactive, SIAE inh inactive, DAGLB inhibitor inactive and TCR-CD3 inh inactive.
CC1(C)CC(=O)CC(C)(C)N1O was read as HTRA1 inh inactive, ABHD4 inh inactive, SIAE inh inactive, DAGLB inhibitor inactive and TCR-CD3 inh inactive.
For C=CCn1c(O)c(C(CC)=Nc2ccc3c(c2)CCC3)c(=O)[nH]c1=O the results were HTRA1 inh inactive, ABHD4 inh inactive, SIAE inh inactive, DAGLB inhibitor inactive and TCR-CD3 inh inactive.
O=C(N/N=C/c1c(O)n(Cc2ccco2)c(=O)[nH]c1=O)c1ccccc1O was read as HTRA1 inh inactive, ABHD4 inh 31, SIAE inh inactive, DAGLB inhibitor inactive, TCR-CD3 inh 41, BSA probe FL inactive, TCR-CD3 inh conf 40 and mABHD4 conf 32.
Cn1cccc1/C=C1/C(=O)NC(=S)N(Cc2ccc(F)cc2)C1=O was read as HTRA1 inh 45, ABHD4 inh 49, SIAE inh inactive, DAGLB inhibitor inactive, TCR-CD3 inh inactive and mABHD4 conf 57.
COC(=O)C1=C(c2ccc(OCc3ccccc3)cc2)C[C@@H]2CC[C@H]1N2C(=O)NCc1ccc(OC)c(OC)c1 was read as HTRA1 inh inactive, ABHD4 inh 46, SIAE inh inactive, DAGLB inhibitor inactive, TCR-CD3 inh inactive and mABHD4 conf 58.
Screening O=[N+]([O-])c1ccc(NCc2ccccc2)c2nonc12 returned ABHD4 inh 53, SIAE inh 37, TCR-CD3 inh 66, BSA probe FL 99, TCR-CD3 inh conf 81, mABHD4 conf 79 and SIAE inh conf 29.
